Compound activity from PubChem BioAssay.
Only some compounds are listed: those with a hit (about 3.7% of all), similar ones and a draw of the others.
Cl transport mod: modulates chloride dependent transport by human KCC2 | B-score of Tl+ flux slope (higher = more flux/activation; lower = inhibition) at 10 µM | KCC2 cells, thallium flux FluoZin-2 fluorescence | 190,000 compounds, 2.2% hits | Q9H2X9;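 active = thallium flux slope and its plate-corrected score both differing from the plate sample mean at a set confidence after two filtering rounds, in either direction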;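 also: slope of fluorescence scaled to starting intensity during 10 to 20 s after thallium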
Arbovirus anti: blocks arbovirus infection; arbovirus infection cell-based antiviral screen; inhibition, % at 10 µM; 200,000 compounds, 0.37% hits; AID 1251; in the data active = inhibition above about 30%
PKD1 inh: blocks activity of human protein kinase D1. AID 797. Q15139. 200,000 compounds, 0.056% hits. PKD1 kinase fluorescence polarization assay. inhibition, % (no concentration beside the values); in the data active = inhibition above about 50%
MDM2 E3 inh: blocks human Mdm2 ubiquitin ligase activity; 210,000 compounds, 0.11% hits; cell-based MDM2 ubiquitination luciferase reporter, 2 h; 0 = plate control, 100 = twice control, blank-subtracted; signal enhancement, % at 5 µM;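 active = signal enhancement of 30% or more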;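 also: luminescence tracks abundance of the self-degrading MDM2-luciferase fusion protein; higher signal means inhibition of MDM2 E3 ligase activity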
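test system = mammalian cells stably expressing self-ubiquitinating, self-degrading MDM2 E3–luciferase fusion | quantity = 2000 cells/well | incubation = cell settling 4 h, compound treatment 2 h, both 37 °C | signal = luminescence with SteadyLite reagent, 15 min at room temperature | evaluation = % enhancement relative to plate controls after blank subtraction | benchmarks = plate controls and plate blanks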
ROMK mod: human ROMK K+ channel modulation, primary screen. P48048. Tet-inducible ROMK, thallium flux fluorescence; actives lie on both sides. 130,000 compounds, 2% hits. AID 1918. B-score at 10 µM;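 active = signal ratio slope over the read window, or its plate-corrected B-score, at least 3 SD from the plate mean, either direction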;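 also: B-score of the F/F0 ratio slope over 7 to 12 s after thallium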
Target sequence (P48048 whole entry, looked up): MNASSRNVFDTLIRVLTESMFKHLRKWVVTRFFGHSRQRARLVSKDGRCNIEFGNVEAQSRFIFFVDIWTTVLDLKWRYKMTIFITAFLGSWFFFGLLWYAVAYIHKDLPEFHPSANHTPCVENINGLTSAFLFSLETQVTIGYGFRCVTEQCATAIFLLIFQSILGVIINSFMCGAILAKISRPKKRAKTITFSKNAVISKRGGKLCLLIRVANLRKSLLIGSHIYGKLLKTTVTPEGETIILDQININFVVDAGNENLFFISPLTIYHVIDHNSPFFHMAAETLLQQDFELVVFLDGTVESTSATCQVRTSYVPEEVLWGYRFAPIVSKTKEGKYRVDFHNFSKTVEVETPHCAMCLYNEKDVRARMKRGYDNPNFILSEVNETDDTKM
m-calpain inh: blocks pig calpain II enzyme activity. purified calpain II, fluorogenic peptide substrate, 30 min. inhibition, % at 16 µM. 220,000 compounds, 0.37% hits;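 active = inhibition above about 50%, limit read from the data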
ROMK retest: retested hit modulating human ROMK potassium channel | shares compounds with ROMK mod | ROMK thallium flux, fluorescence ratio; hits give low values | normalized thallium flux (F/F0 slope) at 10 µM | 3,000 compounds, 54% hits | AID 1917;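 active = Flux at 10 µM at least 3 SD below or above vehicle control mean in one or both replicates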
A number is an active result.

`COC(Cn1c2c(c3cc(C)ccc31)CCCC2NCc1ccccc1)OC` (stereo unspecified) gave Cl transport mod inactive, MDM2 E3 inh inactive, ROMK mod -3.9, m-calpain inh inactive and ROMK retest 0.066.
For C=CCN(CC=C)CCOc1cccc(Oc2ccccc2)c1 the results were Cl transport mod inactive, Arbovirus anti inactive, PKD1 inh inactive, MDM2 E3 inh inactive, ROMK mod inactive and m-calpain inh inactive.
Cc1c(CCOC(=O)CC23CC4CC(CC(C)(C4)C2)C3)sc[n+]1CC(=O)c1ccccc1 was read as Cl transport mod inactive, Arbovirus anti inactive, PKD1 inh inactive, MDM2 E3 inh inactive, ROMK mod -4.09, m-calpain inh inactive and ROMK retest 0.0474.
CCN(CC)C(NC(=O)c1ccccc1)C(=O)c1ccccc1 (stereo unspecified) was read as Cl transport mod inactive, Arbovirus anti inactive, PKD1 inh inactive, MDM2 E3 inh inactive and m-calpain inh inactive.
`CON1C(=O)C(=O)N(OC)C2CCCCC21` (stereo unspecified) gave Cl transport mod inactive, Arbovirus anti inactive, PKD1 inh inactive, MDM2 E3 inh inactive, m-calpain inh inactive and ROMK retest inconclusive.
For O=c1[nH]c2ccc(NC(=S)NCCc3ccccc3)cc2[nH]1 the results were Cl transport mod inactive and m-calpain inh inactive.
`O=S1(=O)CCN(OCc2ccc(F)cc2Cl)CC1` gave Cl transport mod inactive, Arbovirus anti inactive, PKD1 inh inactive, MDM2 E3 inh inactive, ROMK mod inactive and m-calpain inh inactive.
Screening CC1CN(C(=O)C(C)Sc2nnnn2C)CC(C)O1 (stereo unspecified) returned Cl transport mod inactive, Arbovirus anti inactive, PKD1 inh inactive, MDM2 E3 inh inactive, ROMK mod inactive and m-calpain inh inactive.
`O=C(c1cccc([N+](=O)[O-])c1)N1CCN(c2n[nH]c(=O)[nH]c2=O)CC1` gave Cl transport mod inactive and m-calpain inh inactive.
Screening Cc1cccn2c(=O)c3cc(C(=O)NC4CCCC4)c(=N)n(C4CCCC4)c3nc12 returned Cl transport mod inactive, Arbovirus anti inactive, PKD1 inh inactive, MDM2 E3 inh inactive, ROMK mod -2.56, m-calpain inh inactive and ROMK retest inconclusive.
For COc1cc2c(cc1OC)-c1c(OC)c(OC)cc3ccnc(c13)C2=O the results were Cl transport mod inactive, Arbovirus anti inactive, PKD1 inh inactive, ROMK mod -3.4, m-calpain inh inactive and ROMK retest 0.054.
Screening CCn1c(CNC(=O)c2cccs2)nnc1SCC(=O)Nc1cc(Cl)ccc1C returned Cl transport mod inactive, Arbovirus anti inactive, PKD1 inh inactive, MDM2 E3 inh inactive and m-calpain inh inactive.
Screening COc1ccccc1N(CC(=O)N(CC(C)C)CC(C)C)S(=O)(=O)c1cccs1 returned Cl transport mod inactive, Arbovirus anti inactive, PKD1 inh inactive, MDM2 E3 inh inactive, ROMK mod -4.1, m-calpain inh inactive and ROMK retest 0.067.
`O=C(CNC(=O)Cc1ccccc1)NCC(=O)OCC(=O)c1ccc(Cl)cc1` gave Cl transport mod inactive, Arbovirus anti inactive, PKD1 inh inactive, MDM2 E3 inh inactive and m-calpain inh inactive.
`Cc1c(NC(=O)CN2c3ccccc3CC2C)c(=O)n(-c2ccccc2)n1C` (stereo unspecified) gave Cl transport mod inactive, Arbovirus anti inactive, PKD1 inh inactive, MDM2 E3 inh inactive, ROMK mod inactive and m-calpain inh inactive.
COC(=O)/C=c1/s/c(=C(/C#N)C(=O)N2CCCCC2)n(-c2ccccc2)c1=O was read as Cl transport mod inactive, Arbovirus anti inactive, PKD1 inh inactive, MDM2 E3 inh inactive, ROMK mod -3.2, m-calpain inh inactive and ROMK retest 0.0566.
`Cc1cc(N2C(=O)C3C4CC(C(Br)C4Br)C3C2=O)no1` (stereo unspecified) gave Arbovirus anti inactive, PKD1 inh inactive, MDM2 E3 inh inactive, ROMK mod inactive and m-calpain inh inactive.
Screening COc1ccc(CC2(C)OC(c3ccc([N+](=O)[O-])cc3)=NN2C(C)=O)cc1 (stereo unspecified) returned Cl transport mod inactive, MDM2 E3 inh inactive and m-calpain inh inactive.
Screening COc1ccc(CCNC(=O)CCSc2nc(-c3ccco3)cc(C(F)(F)F)n2)cc1OC returned Cl transport mod inactive, Arbovirus anti inactive, PKD1 inh inactive, MDM2 E3 inh inactive and m-calpain inh inactive.
`Nc1n[nH]c(=S)n1/N=C1/C(=O)Nc2ccccc21` gave Cl transport mod inactive, Arbovirus anti inactive, PKD1 inh inactive, MDM2 E3 inh inactive, ROMK mod inactive and m-calpain inh inactive.
COc1ccccc1N1CCN(C(=O)c2cc3c(=O)n(C)c4ccccc4c3n2C)CC1 was read as Cl transport mod inactive, Arbovirus anti inactive, PKD1 inh inactive, MDM2 E3 inh inactive and m-calpain inh inactive.
For O=C(NCc1ccccn1)C1CCN(Cc2cnn(-c3ccccc3)c2-n2cccc2)CC1 the results were Cl transport mod inactive, Arbovirus anti inactive, PKD1 inh inactive, MDM2 E3 inh inactive, ROMK mod inactive and m-calpain inh inactive.
For CC1(C)Cc2ccccc2-c2nc3n(c(=O)c21)CCS3 the results were Cl transport mod inactive, Arbovirus anti inactive, PKD1 inh inactive, MDM2 E3 inh inactive, ROMK mod inactive and m-calpain inh inactive.
For Cc1cccc(S(=O)(=O)Nc2ccc(-c3nc4ccc(C)cc4s3)cc2)c1 the results were Cl transport mod inactive, Arbovirus anti inactive, PKD1 inh inactive, MDM2 E3 inh inactive, m-calpain inh inactive and ROMK retest inactive.
Cc1ccc(C(=O)NCC(=O)O)o1 was read as Cl transport mod inactive, Arbovirus anti inactive, PKD1 inh inactive, MDM2 E3 inh inactive, ROMK mod inactive and m-calpain inh inactive.
For CC1CN(C(=O)c2ccccc2)c2ccccc2NC1=O (stereo unspecified) the results were Cl transport mod inactive, Arbovirus anti inactive, PKD1 inh inactive, MDM2 E3 inh inactive, ROMK mod -1.45, m-calpain inh inactive and ROMK retest inactive.
Screening O=C1CNC(=S)N1c1nc(-c2ccccc2)cs1 returned Cl transport mod inactive, Arbovirus anti inactive, PKD1 inh inactive, MDM2 E3 inh inactive and m-calpain inh inactive.
`O=C1c2cccc3c(N4CCCCC4)ccc(c23)C(=O)N1c1ccccc1O` gave Arbovirus anti inactive, PKD1 inh inactive, MDM2 E3 inh inactive, ROMK mod -5.2, m-calpain inh inactive and ROMK retest 0.051.
Screening O=C1CC(=O)C(n2cncn2)C(c2c(F)cccc2Cl)C1 (stereo unspecified) returned Arbovirus anti inactive, PKD1 inh inactive, MDM2 E3 inh inactive and m-calpain inh inactive.
For COc1ccc(C)cc1N(C(=O)c1ccccc1F)c1nc2ccccc2s1 the results were Cl transport mod inactive, Arbovirus anti inactive, PKD1 inh inactive, MDM2 E3 inh inactive, ROMK mod -2.5, m-calpain inh inactive and ROMK retest inactive.
